Laboratory results from ChEMBL document CHEMBL4422626, “Optimization of novel benzofuro[3,2-b]pyridin-2(1H)-one derivatives as dual inhibitors of BTK and PI3Kδ” (Eur J Med Chem, 2019).
Active and inactive are the calls of the source. No cut-off for these calls is given here.

How the values were obtained:
[1] = test system: Ramos; assay: Antiproliferative activity against human Ramos cells after 48 hrs by CCK8 assay; assay type: functional, cell-based
In short: (§1)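 Raji and Ramos cells grown in RPMI1640 or IMDM with 10% FBS, 37 °C, 5% CO2. Seeded at 3000-5000 cells/well and left 12-24 h before dosing. Several compound concentrations given for 48 h. CCK-8 then added for 4 h and OD read at 450 nm. IC50 is the concentration giving 50% cell death versus control, calculated from inhibition ratios.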

[2] = biological target: T1, Phosphatidylinositol 4,5-bisphosphate 3-kinase catalytic subunit delta isoform (Homo sapiens) (UniProt O00329); assay: Inhibition of PI3Kdelta (unknown origin) at 200 nM by ADP-gloassay relative to control
T1 sequence (whole entry): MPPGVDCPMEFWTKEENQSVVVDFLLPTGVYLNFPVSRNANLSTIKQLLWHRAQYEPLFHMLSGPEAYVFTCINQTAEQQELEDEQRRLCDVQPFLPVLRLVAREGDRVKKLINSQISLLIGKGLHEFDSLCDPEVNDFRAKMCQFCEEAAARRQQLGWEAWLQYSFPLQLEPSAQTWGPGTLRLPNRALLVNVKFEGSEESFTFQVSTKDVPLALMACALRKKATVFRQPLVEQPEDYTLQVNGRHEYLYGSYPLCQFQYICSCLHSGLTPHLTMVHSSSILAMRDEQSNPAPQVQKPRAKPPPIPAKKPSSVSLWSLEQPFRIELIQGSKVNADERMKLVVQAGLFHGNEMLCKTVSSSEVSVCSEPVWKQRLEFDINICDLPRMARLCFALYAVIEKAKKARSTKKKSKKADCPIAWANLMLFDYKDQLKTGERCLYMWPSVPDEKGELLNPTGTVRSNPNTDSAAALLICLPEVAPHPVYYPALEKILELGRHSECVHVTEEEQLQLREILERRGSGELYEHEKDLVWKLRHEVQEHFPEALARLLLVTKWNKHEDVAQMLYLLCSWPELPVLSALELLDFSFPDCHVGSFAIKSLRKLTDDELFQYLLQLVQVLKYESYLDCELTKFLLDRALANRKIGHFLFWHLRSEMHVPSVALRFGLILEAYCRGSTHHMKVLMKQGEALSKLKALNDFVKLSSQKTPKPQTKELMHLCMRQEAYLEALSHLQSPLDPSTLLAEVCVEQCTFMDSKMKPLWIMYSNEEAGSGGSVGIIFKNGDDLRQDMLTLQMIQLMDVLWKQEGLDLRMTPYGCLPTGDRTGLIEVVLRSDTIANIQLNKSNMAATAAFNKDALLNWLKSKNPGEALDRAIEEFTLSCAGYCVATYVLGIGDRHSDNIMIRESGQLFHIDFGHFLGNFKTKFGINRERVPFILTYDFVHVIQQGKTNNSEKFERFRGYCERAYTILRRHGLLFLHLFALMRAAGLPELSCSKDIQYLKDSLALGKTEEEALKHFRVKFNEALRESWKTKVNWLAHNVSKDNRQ
In short: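 PI3Kδ was tested with the PI3K-Glo Class I Profiling Kit and a luminescence read-out, following the manufacturer's protocol. Each compound was tested at a single concentration of 200 nM and expressed as percent inhibition versus control.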

[3] = test system: Raji; assay: Antiproliferative activity against human Raji cells after 48 hrs by CCK8 assay; assay type: functional, cell-based; in short: as §1
[4] = biological target: T2, Phosphatidylinositol 4,5-bisphosphate 3-kinase catalytic subunit delta isoform (Homo sapiens, UniProt O00329); assay: Inhibition of PI3Kdelta (unknown origin) by ADP-gloassay
T2 sequence (O00329 whole entry): T1 sequence (whole entry)
In short: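 PI3K isoform activity was measured with the PI3K-Glo Class I Profiling Kit, a luminescent ADP-Glo-type read-out, following the manufacturer's protocol.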

[5] = biological target: T3, Tyrosine-protein kinase BTK (Homo sapiens, UniProt Q06187); conditions: at 200 nM
[6] = biological target: T3, Tyrosine-protein kinase BTK; assay: Inhibition of BTK (unknown origin) by ADP-gloassay
[7] = test system: Ramos; assay: Cell cycle arrest in human Ramos cells assessed as accumulation at S phase at 5 uM after 48 hrs by propidium iodide staining based flow cytometric analysis (reference value: 71.08%); assay type: functional
[8] = test system: Ramos; assay: Induction of apoptosis in human Ramos cells assessed as early apoptotic cells at 5 uM after 48 hrs by Annexin-V-FITC/propidium iodide staining based flow cytometric analysis (reference value: 1.08%); assay type: functional
[9] = test system: Ramos; assay: Induction of apoptosis in human Ramos cells assessed as late apoptotic cells at 5 uM after 48 hrs by Annexin-V-FITC/propidium iodide staining based flow cytometric analysis (reference value: 0.98%); assay type: functional
[10] = test system: Ramos; assay: Induction of apoptosis in human Ramos cells assessed as necrotic cells at 5 uM after 48 hrs by Annexin-V-FITC/propidium iodide staining based flow cytometric analysis (reference value: 1.11%); assay type: functional
[11] = test system: Raji; assay: Antiproliferative activity against human Raji cells at 5 uM after 24 hrs by CCK8 assay; assay type: functional, cell-based
In short: (§2)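 Raji (Burkitt lymphoma) cells in RPMI1640 or IMDM with 10% FBS, 37 °C, 5% CO2; seeded 3000-5000 cells/well, preincubated 12-24 h, then exposed to compound. Cells collected at different times and viability read by CCK-8 (4 h incubation, OD 450 nm).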

[12] = test system: Ramos; assay: Induction of apoptosis in human Ramos cells assessed as viable cells at 5 uM after 48 hrs by Annexin-V-FITC/propidium iodide staining based flow cytometric analysis (reference value: 96.83%); assay type: functional; conditions: read-out: Activity
[13] = test system: Ramos; assay: Cell cycle arrest in human Ramos cells assessed as accumulation at G2/M phase at 5 uM after 48 hrs by propidium iodide staining based flow cytometric analysis (reference value: 4.26%); assay type: functional
[14] = test system: Ramos; assay: Cell cycle arrest in human Ramos cells assessed as accumulation at apoptotic phase at 5 uM after 48 hrs by propidium iodide staining based flow cytometric analysis (reference value: 5.03%); assay type: functional
[15] = test system: Raji; assay: Antiproliferative activity against human Raji cells at 5 uM up to 24 hrs by CCK8 assay; assay type: functional, cell-based; in short: as §2
[16] = test system: Ramos; assay: Cell cycle arrest in human Ramos cells assessed as accumulation at G0/G1 phase at 5 uM after 48 hrs by propidium iodide staining based flow cytometric analysis (reference value: 24.65%); assay type: functional
[17] = biological target: T1, Phosphatidylinositol 4,5-bisphosphate 3-kinase catalytic subunit delta isoform (Homo sapiens); assay: Inhibition of PI3Kdelta in human Ramos cells assessed as reduction in mTOR phosphorylation at Ser2481 residues at 0.25 to 1 uM after 4 hrs by Western blot analysis; assay type: cell-based
In short: (§3)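 Ramos cells pretreated with compound for 4 h, then stimulated or not with anti-human IgM F(ab')2. Cells were washed in PBS and lysed on ice for 0.5 h in Tris-Cl pH 6.8/SDS/glycerol/β-mercaptoethanol/PMSF/NaF/DTT buffer, then heated. Protein was quantified by BCA, with equal amounts run on 12% SDS-PAGE and semi-dry blotted to PVDF. Primary antibodies overnight at 4 °C, HRP secondary 1 h at 37 °C, ECL detection on film.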

[18] = biological target: T1, Phosphatidylinositol 4,5-bisphosphate 3-kinase catalytic subunit delta isoform (Homo sapiens); assay: Inhibition of PI3Kdelta in human Ramos cells assessed as reduction in Akt phosphorylation at Ser473 residues at 0.25 to 1 uM after 4 hrs by Western blot analysis; assay type: cell-based; in short: as §3
[19] = biological target: Serine/threonine-protein kinase mTOR (Homo sapiens, UniProt P42345); assay: Inhibition of mTOR (unknown origin) by ADP-gloassay
[20] = biological target: Phosphatidylinositol 4,5-bisphosphate 3-kinase catalytic subunit gamma isoform (Homo sapiens, UniProt P48736); assay: Inhibition of PI3Kgamma (unknown origin) by ADP-gloassay
In short: (§4)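 PI3K isoform activity was measured with the PI3K-Glo Class I Profiling Kit, a luminescent ADP-Glo-type read-out, following the manufacturer's protocol. Compounds were tested over 1 nM–5 μM to give IC50 values.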

[21] = biological target: T1, Phosphatidylinositol 4,5-bisphosphate 3-kinase catalytic subunit delta isoform (Homo sapiens); assay: Inhibition of PI3Kdelta in human Ramos cells assessed as reduction in Akt phosphorylation at Ser473 residues at 0.25 to 4 uM after 4 hrs by Western blot analysis; assay type: cell-based
In short: (§5)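 Cells were treated with compound for 4 h, then stimulated or not with anti-human IgM F(ab')2. They were lysed in Tris-Cl pH 6.8/4% SDS/glycerol/β-mercaptoethanol buffer on ice and protein was quantified by BCA. Equal protein was run on 12% SDS-PAGE and transferred to PVDF. Blots were probed with specific primary antibodies overnight at 4 °C and HRP secondaries 1 h at 37 °C, with ECL detection.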

[22] = biological target: Phosphatidylinositol 4,5-bisphosphate 3-kinase catalytic subunit alpha isoform (Homo sapiens, UniProt P42336); assay: Inhibition of PI3Kalpha (unknown origin) by ADP-gloassay; in short: as §4
[23] = biological target: Phosphatidylinositol 4,5-bisphosphate 3-kinase catalytic subunit beta isoform (Homo sapiens, UniProt P42338); assay: Inhibition of PI3Kbeta (unknown origin) by ADP-gloassay; in short: as §4
[24] = biological target: T1, Phosphatidylinositol 4,5-bisphosphate 3-kinase catalytic subunit delta isoform (Homo sapiens); assay: Inhibition of PI3Kdelta in human Ramos cells assessed as reduction in mTOR phosphorylation at Ser2481 residues at 0.25 to 4 uM after 4 hrs by Western blot analysis; assay type: cell-based; in short: as §5

T3 sequence (Q06187 whole entry): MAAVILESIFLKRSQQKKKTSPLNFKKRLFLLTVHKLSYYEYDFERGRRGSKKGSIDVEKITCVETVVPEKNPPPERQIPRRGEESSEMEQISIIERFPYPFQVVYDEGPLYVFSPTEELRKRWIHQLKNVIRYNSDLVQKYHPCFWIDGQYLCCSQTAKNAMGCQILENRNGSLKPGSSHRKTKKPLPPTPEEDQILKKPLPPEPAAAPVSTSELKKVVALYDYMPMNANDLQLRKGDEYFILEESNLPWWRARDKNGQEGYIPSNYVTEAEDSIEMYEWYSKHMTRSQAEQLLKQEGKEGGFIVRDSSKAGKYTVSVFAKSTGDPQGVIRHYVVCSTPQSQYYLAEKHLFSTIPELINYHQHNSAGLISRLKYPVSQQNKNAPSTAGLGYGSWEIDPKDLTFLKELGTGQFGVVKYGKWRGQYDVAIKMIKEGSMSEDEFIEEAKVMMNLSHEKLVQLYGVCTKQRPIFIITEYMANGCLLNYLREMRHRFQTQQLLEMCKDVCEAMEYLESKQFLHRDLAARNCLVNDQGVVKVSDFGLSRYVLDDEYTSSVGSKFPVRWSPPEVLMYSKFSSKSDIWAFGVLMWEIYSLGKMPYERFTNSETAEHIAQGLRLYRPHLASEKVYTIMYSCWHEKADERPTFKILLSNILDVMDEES
Sequence of Phosphatidylinositol 4,5-bisphosphate 3-kinase catalytic subunit alpha isoform (P42336 whole entry, canonical isoform): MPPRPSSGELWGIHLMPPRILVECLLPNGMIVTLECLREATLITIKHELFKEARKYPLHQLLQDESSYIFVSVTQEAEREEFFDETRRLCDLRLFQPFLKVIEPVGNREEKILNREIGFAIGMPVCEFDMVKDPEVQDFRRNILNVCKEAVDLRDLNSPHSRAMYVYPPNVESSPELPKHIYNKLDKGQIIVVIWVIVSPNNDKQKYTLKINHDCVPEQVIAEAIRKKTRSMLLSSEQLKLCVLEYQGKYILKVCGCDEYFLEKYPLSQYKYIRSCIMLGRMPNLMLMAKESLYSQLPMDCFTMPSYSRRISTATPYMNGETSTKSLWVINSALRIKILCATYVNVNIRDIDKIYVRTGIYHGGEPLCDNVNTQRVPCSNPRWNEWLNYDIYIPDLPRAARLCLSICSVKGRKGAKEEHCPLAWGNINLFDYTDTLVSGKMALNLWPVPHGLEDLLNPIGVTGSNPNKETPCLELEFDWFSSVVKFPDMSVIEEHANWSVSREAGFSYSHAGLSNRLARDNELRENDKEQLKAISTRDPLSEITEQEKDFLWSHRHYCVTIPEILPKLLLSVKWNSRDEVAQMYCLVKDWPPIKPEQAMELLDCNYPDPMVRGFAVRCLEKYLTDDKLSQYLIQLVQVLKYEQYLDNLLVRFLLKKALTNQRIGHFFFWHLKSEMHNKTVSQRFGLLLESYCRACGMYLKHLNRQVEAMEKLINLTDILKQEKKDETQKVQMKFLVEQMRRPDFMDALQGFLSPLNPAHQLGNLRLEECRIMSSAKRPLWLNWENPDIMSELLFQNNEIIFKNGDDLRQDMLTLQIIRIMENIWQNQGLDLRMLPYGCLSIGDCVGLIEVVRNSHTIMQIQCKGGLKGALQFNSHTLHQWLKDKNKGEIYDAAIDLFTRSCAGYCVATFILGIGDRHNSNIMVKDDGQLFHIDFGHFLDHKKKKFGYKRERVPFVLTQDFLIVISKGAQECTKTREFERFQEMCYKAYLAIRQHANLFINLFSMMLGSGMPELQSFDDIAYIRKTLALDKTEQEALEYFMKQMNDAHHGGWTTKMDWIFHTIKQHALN
Sequence of Phosphatidylinositol 4,5-bisphosphate 3-kinase catalytic subunit gamma isoform (P48736 whole entry, canonical isoform): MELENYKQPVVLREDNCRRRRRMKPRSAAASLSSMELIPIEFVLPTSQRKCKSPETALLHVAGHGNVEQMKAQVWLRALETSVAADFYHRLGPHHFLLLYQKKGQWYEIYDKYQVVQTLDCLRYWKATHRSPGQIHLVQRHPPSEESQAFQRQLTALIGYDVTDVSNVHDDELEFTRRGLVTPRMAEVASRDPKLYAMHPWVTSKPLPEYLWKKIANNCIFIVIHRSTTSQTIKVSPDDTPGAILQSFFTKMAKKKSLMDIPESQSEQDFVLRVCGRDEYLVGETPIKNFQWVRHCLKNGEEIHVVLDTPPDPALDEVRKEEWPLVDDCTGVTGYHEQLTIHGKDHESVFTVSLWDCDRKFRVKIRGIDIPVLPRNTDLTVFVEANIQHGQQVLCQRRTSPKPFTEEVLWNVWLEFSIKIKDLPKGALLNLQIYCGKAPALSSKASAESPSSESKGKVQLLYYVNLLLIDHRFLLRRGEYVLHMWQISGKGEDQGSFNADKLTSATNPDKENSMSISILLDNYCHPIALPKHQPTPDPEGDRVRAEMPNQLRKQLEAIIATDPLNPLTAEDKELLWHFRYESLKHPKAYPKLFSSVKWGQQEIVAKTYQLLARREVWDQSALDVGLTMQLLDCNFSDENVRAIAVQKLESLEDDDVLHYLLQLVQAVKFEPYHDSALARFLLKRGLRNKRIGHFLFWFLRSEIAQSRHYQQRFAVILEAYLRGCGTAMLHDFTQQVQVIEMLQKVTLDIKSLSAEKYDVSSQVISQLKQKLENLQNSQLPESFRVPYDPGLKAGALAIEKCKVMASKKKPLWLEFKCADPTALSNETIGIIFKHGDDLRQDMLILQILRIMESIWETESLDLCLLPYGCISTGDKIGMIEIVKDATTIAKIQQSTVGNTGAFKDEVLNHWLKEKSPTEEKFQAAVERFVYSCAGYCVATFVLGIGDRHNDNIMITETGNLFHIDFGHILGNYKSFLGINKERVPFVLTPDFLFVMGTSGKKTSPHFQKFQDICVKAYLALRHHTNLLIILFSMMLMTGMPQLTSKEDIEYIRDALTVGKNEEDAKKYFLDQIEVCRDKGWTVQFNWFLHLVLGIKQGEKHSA
Sequence of Phosphatidylinositol 4,5-bisphosphate 3-kinase catalytic subunit beta isoform (P42338 whole entry, canonical isoform): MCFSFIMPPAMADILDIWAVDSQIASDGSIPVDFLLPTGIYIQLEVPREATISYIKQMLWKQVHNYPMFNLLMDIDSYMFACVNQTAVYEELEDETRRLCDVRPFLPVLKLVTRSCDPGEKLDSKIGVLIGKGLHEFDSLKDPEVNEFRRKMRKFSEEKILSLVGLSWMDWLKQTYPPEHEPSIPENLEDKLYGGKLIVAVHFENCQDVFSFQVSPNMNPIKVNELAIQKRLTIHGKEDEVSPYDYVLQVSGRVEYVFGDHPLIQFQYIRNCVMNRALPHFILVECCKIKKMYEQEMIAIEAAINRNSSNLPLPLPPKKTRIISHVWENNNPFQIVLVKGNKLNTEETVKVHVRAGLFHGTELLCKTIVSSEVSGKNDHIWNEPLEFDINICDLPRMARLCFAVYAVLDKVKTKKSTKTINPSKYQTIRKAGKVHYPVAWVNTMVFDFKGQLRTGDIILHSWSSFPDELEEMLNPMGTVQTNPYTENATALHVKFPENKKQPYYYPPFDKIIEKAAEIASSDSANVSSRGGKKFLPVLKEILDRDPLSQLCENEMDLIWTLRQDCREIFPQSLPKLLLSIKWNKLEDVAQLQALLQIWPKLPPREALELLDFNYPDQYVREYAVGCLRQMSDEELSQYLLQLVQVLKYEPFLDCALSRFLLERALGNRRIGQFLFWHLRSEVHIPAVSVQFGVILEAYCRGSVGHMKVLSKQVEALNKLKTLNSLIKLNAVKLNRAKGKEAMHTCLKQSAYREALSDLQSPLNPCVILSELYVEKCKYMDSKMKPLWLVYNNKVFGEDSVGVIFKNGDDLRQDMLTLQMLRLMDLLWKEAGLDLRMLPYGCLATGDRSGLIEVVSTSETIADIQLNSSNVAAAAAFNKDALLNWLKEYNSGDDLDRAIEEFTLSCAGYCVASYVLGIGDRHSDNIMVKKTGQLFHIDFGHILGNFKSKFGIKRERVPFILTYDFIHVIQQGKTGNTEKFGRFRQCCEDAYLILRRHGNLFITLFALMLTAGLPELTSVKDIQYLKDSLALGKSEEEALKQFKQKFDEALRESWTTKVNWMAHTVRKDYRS

## C=CC(=O)Nc1ccc(-n2c(=O)ccc3oc4ncc(-c5cccnc5)cc4c32)cc1
[1]
  IC50: 1330 nM
[2]
  inhibition: 34.2%
[3]
  IC50: 7.4 µM
[4]
  IC50: 1000 nM
[5]
  inhibition: 38.7%

## C=CC(=O)Nc1ccc(-n2c(=O)ccc3oc4ccc(-c5ccc(F)nc5)cc4c32)cc1
[1]
  IC50: 1650 nM
[2]
  inhibition: 31.7%
[3]
  IC50: 7.3 µM
[4]
  IC50: 1270 nM
[5]
  inhibition: 32.1%

## CN(C)CC(=O)Nc1ccc(-n2c(=O)ccc3oc4ccc(-c5ccc(O)cc5)cc4c32)cc1
[6]
  IC50: 150 nM
[2]
  inhibition: inactive
[3]
  IC50: 1.8 µM
[5]
  inhibition: 51.7%

## CN(C)CC(=O)Nc1ccc(-n2c(=O)ccc3oc4ccc(C5CCN(C(=O)OC(C)(C)C)CC5)cc4c32)cc1
[2]
  inhibition: inactive
[3]
  IC50: 7 µM
[5]
  inhibition: 49.2%

## COc1ccc(-c2cnc3oc4ccc(=O)n(-c5ccc(NC(=O)CN6CCNCC6)cc5)c4c3c2)cn1
[2]
  inhibition: inactive
[3]
  IC50: 33.7 µM
[5]
  inhibition: 32%

## COc1ccc(-c2cnc3oc4ccc(=O)n(-c5ccc(NC(=O)CN6CCCCC6)cc5)c4c3c2)cn1
[6]
  IC50: 125 nM
[2]
  inhibition: inactive
[3]
  IC50: > 40 µM
[5]
  inhibition: 55%

## C=CC(=O)N1CCC[C@@H](n2nc(-c3ccc(Oc4ccccc4)cc3)c3c(N)ncnc32)C1 [IBRUTINIB]
[7]
  Activity: 65.18%
[8]
  Activity: 5.12%
[1]
  IC50: 5800 nM
[9]
  Activity: 2.71%
[10]
  Activity: 0.37%
[11]
  Activity: Active
[12]
  viability at 5 µM: 91.8%
[13]
  Activity: 4.26%
[14]
  Activity: 4.33%
[15]
  Activity: inactive
[16]
  Activity: 30.5%

## C=CC(=O)Nc1cccc(-n2c(=O)ccc3oc4ccc(-c5ccc(F)nc5)cc4c32)c1
[1]
  IC50: 1860 nM
[2]
  inhibition: 34%
[3]
  IC50: 2.2 µM
[4]
  IC50: 920 nM

## CN(C)CC(=O)Nc1ccc(-n2c(=O)ccc3oc4ccc(C5CCNCC5)cc4c32)cc1
[2]
  inhibition: inactive
[3]
  IC50: 2.4 µM
[5]
  inhibition: 33.1%

## Cn1c(=O)n(-c2ccc(C(C)(C)C#N)cc2)c2c3cc(-c4cnc5ccccc5c4)ccc3ncc21 [DACTOLISIB]
[7]
  Activity: 35.34%
[8]
  Activity: 53.54%
[1]
  IC50: 6.8 nM
[9]
  Activity: 40.03%
[10]
  Activity: 0.64%
[3]
  IC50: 0.22 µM
[12]
  viability at 5 µM: 5.78%
[13]
  Activity: 5%
[14]
  Activity: 58.92%
[16]
  Activity: 59.66%
[17]
  inhibition: Active
[18]
  inhibition: Active

## COc1ccc(-c2cnc3oc4ccc(=O)n(-c5ccc(NC(=O)CN(C)C)cc5)c4c3c2)cn1
[6]
  IC50: 150 nM
[2]
  inhibition: inactive
[3]
  IC50: > 40 µM
[5]
  inhibition: 58.8%

## C=CC(=O)Nc1cccc(-n2c(=O)ccc3oc4ccc(-c5cccnc5)cc4c32)c1
[7]
  Activity: 34.56%
[6]
  IC50: 74 nM
[8]
  Activity: 37.62%
[1]
  IC50: 2650 nM
[9]
  Activity: 52.16%
[19]
  IC50: > 10 µM
[10]
  Activity: 0.67%
[20]
  IC50: 2180 nM
[2]
  inhibition: 58.1%
[3]
  IC50: 2.1 µM
[12]
  viability at 5 µM: 9.55%
[21]
  inhibition: Active
[13]
  Activity: 4.64%
[22]
  IC50: 855 nM
[23]
  IC50: 2820 nM
[14]
  Activity: 55.36%
[4]
  IC50: 170 nM
[5]
  inhibition: 86.8%
[16]
  Activity: 60.8%
[24]
  inhibition: Active

## C=CC(=O)Nc1cccc(-n2c(=O)ccc3oc4ccc(-c5ccc(OC)nc5)cc4c32)c1
[6]
  IC50: 80 nM
[1]
  IC50: 1300 nM
[2]
  inhibition: 11.3%
[3]
  IC50: 2.4 µM
[5]
  inhibition: 67.3%

## CN(C)CC(=O)Nc1ccc(-n2c(=O)ccc3oc4ccc(-c5cccc6[nH]ccc56)cc4c32)cc1
[2]
  inhibition: inactive
[3]
  IC50: 18.8 µM
[5]
  inhibition: 47.2%

## CN(C)CC(=O)Nc1ccc(-n2c(=O)ccc3oc4ccc(-c5cccnc5)cc4c32)cc1
[6]
  IC50: 50 nM
[1]
  IC50: 3430 nM
[2]
  inhibition: inactive
[3]
  IC50: 7.1 µM
[5]
  inhibition: 63.4%
